Screening results as filed in PubChem.
Most compounds without a hit are left out; they make up all but 0.88% or so of the library.
CXCR6 inh: CXCR6 receptor inhibitors, primary screen, cell-based, beta-arrestin, luminescence, CHO-K1 PathHunter, 1536-well; actives 0.36% (n = 360,000); C-X-C chemokine receptor type 6 (Homo sapiens), O00574; inhibition, % at 20 µM; AID 602244, 2012; in the data active = inhibition above about 34%, passing the limit was not always enough;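 note: antagonist mode with CXCL16 agonist at 10 nM final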
APJ antagonist: antagonists of human apelin receptor APJ, primary screen, CHO-K1 cells, beta-arrestin complementation, luminescence; P35414; actives 0.32% (n = 330,000); inhibition, % at 20 µM;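 active = inhibition above about 40% at 20 µM, limit read from the data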;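 note: cells challenged with 10 nM apelin-13 agonist together with compound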
CCR6 antagonist: CCR6 receptor antagonists, primary screen, cell-based, CHO-K1, luminescence, beta-arrestin, uHTS. inhibition, % at 20 µM. actives 0.49% (n = 340,000). AID 493098, 2011. CHO-K1 CCR6 PathHunter beta-arrestin, CCL20-stimulated;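 active = compounds whose inhibition of the agonist-driven luminescence signal at 20 µM reaches about 50%, limit read from the data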;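 note: cells stimulated with CCL20 at 14 nM final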
Target sequence (P51684 whole entry, looked up): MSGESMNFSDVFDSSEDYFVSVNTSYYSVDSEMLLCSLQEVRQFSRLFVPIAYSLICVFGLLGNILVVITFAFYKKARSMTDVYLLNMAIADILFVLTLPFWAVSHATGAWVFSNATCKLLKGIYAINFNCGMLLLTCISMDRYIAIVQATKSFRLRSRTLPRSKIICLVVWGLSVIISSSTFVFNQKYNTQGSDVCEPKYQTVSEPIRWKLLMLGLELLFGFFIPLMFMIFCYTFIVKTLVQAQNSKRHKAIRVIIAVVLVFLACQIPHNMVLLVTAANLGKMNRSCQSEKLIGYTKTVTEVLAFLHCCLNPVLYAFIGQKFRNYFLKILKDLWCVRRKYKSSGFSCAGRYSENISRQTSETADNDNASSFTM
PKA-R1A act: activators of PKA-R1A holoenzyme, primary screen, biochemical, fluorescence polarization, Cy5-IP20, bovine R1A, mouse PKAc. activation, % at 11.4 µM. PKA-R1A dissociation; scaled: DMSO 0%, 113 µM cGMP 100%. cAMP-dependent protein kinase type I-alpha regulatory subunit (Bos taurus) + …. actives 0.083% (n = 340,000);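 active = percent activation above the mean of all tested compounds plus 3 SD, cut at about 19% in these data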;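 note: higher means more PKAc released from R1A so a rise in polarization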
PKA-R2B act: activators of PKA-R2B holoenzyme, primary screen, biochemical, fluorescence polarization, Cy5-IP20, human | activation, % at 11.4 µM | actives 0.079% (n = 340,000) | PKA-R2B holoenzyme dissociation; R2B truncated from residue 108, S112A mutant; 0% DMSO only, 100% 113 µM cGMP | cAMP-dependent protein kinase catalytic subunit beta (Homo sapiens) + cAMP-dependent …;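 active = activation above a cutoff set at the mean over all compounds plus 3 SD, cut at about 18% in these data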;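 note: higher means more holoenzyme dissociation and a rise in polarization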
APJ agonist: agonists of human apelin receptor APJ, primary screen, CHO-K1 cells, PathHunter beta-arrestin, luminescence | actives 0.11% (n = 330,000) | activation, % at 20 µM | 0% DMSO wells, 100% apelin;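 active = activation more than six SD over the plate average, tested at 20 µM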
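Test system – PathHunter CHO-K1 APJ (AGTRL-1) beta-arrestin reporter cells · Input – 1000 cells/well · Compound – single test compound dose, 20 µM final, 1% DMSO · Times – compound stimulation 90 min at 25 °C, detection 60 min · Technique – beta-gal luminescence · Read-out basis – APJ–arrestin association signal · Control set – negative DMSO alone, positive Apelin-13 at 10 nM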
Of the large screens only hits and unclear results are named; the others gave an inactive call.

Cc1cc(NC(=O)c2ccc([N+](=O)[O-])cc2Cl)ccc1NC(=O)c1ccco1	none (no result: APJ agonist)
S=C(Nc1ccccc1)Nc1cc(Cl)ccc1Oc1ccccc1	CCR6 antagonist 93
O=C(c1cnn(C(=O)c2ccco2)c1)c1ccccc1O	none
CC(C)CCN1C(=O)c2ccccc2C1c1nnnn1-c1ccc2c(c1)OCCO2 (stereo not given)	none (no result: APJ antagonist, CCR6 antagonist, PKA-R1A act, PKA-R2B act, APJ agonist)
CCOC(=O)Cn1cc(Cn2c3ccccc3c(=O)n2C(C)C)nn1	none (no result: APJ antagonist, CCR6 antagonist, PKA-R1A act, PKA-R2B act, APJ agonist)
CC1=C(C(=O)N(C)C)CC(CC(=O)NCc2cccc3ccccc23)C(=O)N1Cc1ccc(F)cc1 (stereo not given)	none (no result: APJ antagonist, CCR6 antagonist, PKA-R1A act, PKA-R2B act, APJ agonist)
CC(C)(C)OC(=O)NCc1ccc(CNC(=O)c2nc[nH]c2C(=O)NCc2ccc(CNC(=O)OC(C)(C)C)cc2)cc1	none
N#CC(C#N)=NNc1ccc([N+](=O)[O-])cc1	CXCR6 inh 43, CCR6 antagonist 57
CCOC(=O)N1CCN(c2ncnc3c2[nH]c2ccc(F)cc23)CC1	none
O=[N+]([O-])c1ccc(S(=O)(=O)c2cccc(C(F)(F)F)c2)nc1	CXCR6 inh 47 (no result: CCR6 antagonist)
COC1=C(c2ccccc2)C(=O)c2ccccc2C1=O	APJ agonist 12
Cc1ccc(C(=O)COC(=O)CCC(=O)Nc2cccc(Cl)c2)cc1[N+](=O)[O-]	CCR6 antagonist 53
Cn1c(NCCOc2ccccc2Cl)nc2cc(-c3ccc(F)cc3)sc2c1=O	none (no result: APJ antagonist, CCR6 antagonist, PKA-R1A act, PKA-R2B act, APJ agonist)
CCOC(=O)c1c(C)nc2c(c1-c1ccccc1)C(=O)c1ccccc1-2	PKA-R1A act 20
CCC(C)NCC(=O)Nc1sc2c(c1C(N)=O)CCC2 (stereo not given)	none
COc1ccc(NC(=O)c2cc3c(COC(C)=O)cnc(C)c3oc2=Nc2cccc(C(=O)O)c2)c(OC)c1	PKA-R1A act 19
CC(=O)SC(C[N+](=O)[O-])c1cn(C(C)=O)c2ccccc12 (stereo not given)	CXCR6 inh 55, CCR6 antagonist 76
CC(=O)c1c(N)[nH]c(-c2ccccc2)nc1=S	CCR6 antagonist 57
Cc1cc(C)c2c(=N)c3ccccc3n(CCCCCCCCn3c4ccccc4c(=N)c4c(C)cc(C)nc43)c2n1	CXCR6 inh 40, CCR6 antagonist 107 (no result: APJ antagonist, APJ agonist)
CCc1ccc(C2C(C#N)=C(N)C(C#N)(C#N)C3=CCC(C(C)(C)C)CC32)cc1 (stereo not given)	CXCR6 inh 42, CCR6 antagonist 68
COc1ccc(C(=O)/C(C#N)=N/Nc2ccc([N+](=O)[O-])cc2)cc1	CXCR6 inh 67, APJ antagonist 73, CCR6 antagonist 76
N#C/C(N=Nc1ccccc1O)=N\Nc1ccccc1O	CCR6 antagonist 71
Cc1cccc(/C=N/NC(=O)c2ccccc2OCc2cccc(Br)c2)n1	none (no result: CCR6 antagonist)
O=C(NC1CCCC1)c1cc(S(=O)(=O)N2CCCC2)ccc1Cl	none
COc1cc(/C=N/N=C2/C(=O)Nc3ccccc32)ccc1O	CCR6 antagonist 56
CC(=O)n1cc(Nc2ccc([N+](=O)[O-])cc2)c2ccccc21	APJ antagonist 42
CCN1CCN(C(=O)CCCCCn2c(=O)[nH]c3cc(C(=O)OC)ccc3c2=O)CC1	none
CCc1nnc(NC(=O)c2cccc(C(=O)Nc3nnc(CC)s3)n2)s1	CXCR6 inh 52, CCR6 antagonist 73 (no result: APJ antagonist, APJ agonist)
O=S(=O)(Nc1cccnc1)c1cccc(C(F)(F)F)c1	none
COC(=O)c1ccc2c(=O)n(CCCCCC(=O)N3CCN(c4ccccc4)CC3)c(=O)[nH]c2c1	APJ agonist 38
CC(=O)NC1(C)CCC2CC1C(C)=NC2(C)C (stereo not given)	none (no result: APJ antagonist, CCR6 antagonist, PKA-R1A act, PKA-R2B act, APJ agonist)
COc1cc(-c2nc3ccccc3c(=O)n2N)cc(OC)c1OC	none
C=C1CSc2nc(=O)c3c4c(sc3n21)CCCC4	none
